The text below walks through data of ChEMBL document CHEMBL2331283, “Anti-inflammatory sesquiterpene derivatives from the leaves of Tripterygium wilfordii” (J Nat Prod, 2013).

A word on the IC50: it is the concentration that inhibits the measured activity by half. One may read the inhibition as how much of the control response was suppressed. Higher therefore signals a strong effect.

The structures appear in SMILES notation.

One assay relates to A2780. Kind of assay: Cytotoxicity against human A2780 cells by MTT assay. The format is functional, cell-based. The method in brief: (§1)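 MTT cytotoxicity assay on five human carcinoma lines: A549 (lung), Bel-7402 (liver), BGC-823 (stomach), HCT-8 (colon) and A2780 (ovarian). The assay was run following a published procedure. The read-out is an IC50.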
In general terms: Formazan colour is commonly taken as a measure of viable cells.

Another assay has as its system BGC-823. The experiment in a line: Cytotoxicity against human BGC823 cells by MTT assay. The format is functional, cell-based. The method in brief: as §1
Another assay has as its system A549. Kind of assay: Cytotoxicity against human A549 cells by MTT assay. The format is functional, cell-based. The method in brief:
as §1

The subject of a further assay is HCT-8. Kind of assay: Cytotoxicity against human HCT8 cells by MTT assay. The format is functional, cell-based. A digest of the protocol: as §1
A further assay has as its system Bel-7402. The experiment in a line: Cytotoxicity against human Bel7402 cells by MTT assay. The format is functional, cell-based. The method in brief: as §1
For a further assay, the system named is RAW264.7. The experiment in a line: Inhibition of LPS-induced nitric oxide production in mouse RAW264.7 cells at 5 uM. The format is functional.

For `C/C=C(\C)C(=O)O[C@H]1[C@H](OC(C)=O)[C@@H]2[C@@H](OC(=O)c3cccnc3)[C@@]3(OC2(C)C)[C@@]1(COC(C)=O)[C@@H](OC(C)=O)CC[C@]3(C)O` (relative stereo), the IC50 in the assay on A2780, in the assay with BGC-823, in the assay on A549, in the assay with HCT-8 and with Bel-7402 was greater than 1000 nM each time.

On to `CC(=O)OC[C@@]12[C@@H](OC(=O)/C=C/c3ccccc3)CC[C@](C)(O)[C@]13OC(C)(C)[C@H](C(=O)[C@H]2OC(=O)c1cccnc1)[C@H]3O` (relative stereo) [TRIPTERSININ A], for which the IC50 with A2780, in the assay on BGC-823, with A549, in the assay on HCT-8 and in the assay on Bel-7402 was greater than 1000 nM in each case. In addition, at 5 µM the inhibition in the assay on RAW264.7 was 47.3%.

On to `CC(=O)OC[C@@]12[C@@H](OC(=O)/C=C\c3ccccc3)CC[C@](C)(O)[C@]13OC(C)(C)[C@H](C(=O)[C@H]2OC(=O)c1cccnc1)[C@H]3O` (relative stereo) [TRIPTERSININ B], for which the IC50 in the assay on A2780, in the assay with BGC-823, in the assay with A549, in the assay on HCT-8 and in the assay with Bel-7402 was greater than 1000 nM in each case.

On to `CC(=O)OC[C@@]12[C@@H](OC(=O)/C=C/c3ccccc3)CC[C@](C)(O)[C@]13OC(C)(C)[C@H]([C@@H](OC(C)=O)[C@H]2OC(=O)c1cccnc1)[C@H]3O` (relative stereo) [TRIPTERSININ C], for which the IC50 with A2780, with BGC-823, with A549, with HCT-8 and with Bel-7402 was greater than 1000 nM in each case.

In the case of `CC(=O)OC[C@@]12[C@@H](OC(=O)/C=C\c3ccccc3)CC[C@](C)(O)[C@]13OC(C)(C)[C@H]([C@@H](OC(C)=O)[C@H]2OC(=O)c1cccnc1)[C@H]3O` (relative stereo) [TRIPTERSININ D], the half-maximal inhibitory concentration (IC50) with A2780, in the assay on BGC-823, in the assay with A549, in the assay on HCT-8 and in the assay with Bel-7402 was greater than 1000 nM each time.

Turning to `CC(=O)OC[C@@]12[C@@H](OC(=O)/C=C\c3ccccc3)CC[C@](C)(O)[C@]13OC(C)(C)[C@H]([C@@H](OC(C)=O)[C@H]2OC(=O)c1cccnc1)[C@H]3OC(C)=O` (relative stereo) [TRIPTERSININ E], the half-maximal inhibitory concentration (IC50) with A2780, in the assay on BGC-823, in the assay on A549, with HCT-8 and in the assay on Bel-7402 was greater than 1000 nM throughout.

In the case of `CC(=O)OC[C@@]12[C@@H](OC(C)=O)CC[C@](C)(O)[C@]13OC(C)(C)[C@H]([C@@H](OC(C)=O)[C@H]2OC(=O)c1ccoc1)[C@H]3OC(=O)c1cccnc1` (relative stereo) [TRIPTERSININ F], the IC50 in the assay on A2780, in the assay on BGC-823, in the assay on A549, in the assay on HCT-8 and with Bel-7402 was greater than 1000 nM each time.

On to `CC(=O)OC[C@@]12[C@@H](OC(C)=O)CC[C@](C)(O)[C@]13OC(C)(C)[C@H]([C@@H](OC(=O)c1cccnc1)[C@H]2OC(=O)c1ccoc1)[C@H]3OC(C)=O` (relative stereo) [TRIPTERSININ G], for which the IC50 in the assay with A2780, with BGC-823, in the assay on A549, in the assay with HCT-8 and with Bel-7402 was greater than 1000 nM each time.

Consider `CC(=O)OC[C@@]12[C@@H](OC(=O)c3ccoc3)CC[C@](C)(O)[C@]13OC(C)(C)[C@H]([C@@H](OC(=O)c1cccnc1)[C@H]2OC(=O)c1ccoc1)[C@H]3OC(C)=O` (relative stereo) [TRIPTERSININ H], for which the IC50 with A2780, in the assay on BGC-823, in the assay with A549, in the assay with HCT-8 and in the assay on Bel-7402 was greater than 1000 nM throughout.

For the compound `CC(=O)OC[C@@]12[C@@H](OC(=O)c3ccoc3)CC[C@](C)(O)[C@]13OC(C)(C)[C@H]([C@@H](OC(C)=O)[C@H]2OC(=O)c1ccoc1)[C@H]3O` (relative stereo) [TRIPTERSININ I], the IC50 in the assay on A2780, in the assay on BGC-823, with A549, with HCT-8 and in the assay with Bel-7402 was greater than 1000 nM each time. The same compound showed an inhibition at 5 µM in the assay on RAW264.7 of 45.5%.

Regarding `CC(=O)OC[C@@]12[C@@H](OC(C)=O)CC[C@](C)(O)[C@]13OC(C)(C)[C@H]([C@@H](O)[C@H]2OC(=O)c1ccoc1)[C@H]3OC(=O)c1ccoc1` (relative stereo) [TRIPTERSININ J], the 50% inhibitory concentration (IC50) in the assay with A2780, in the assay on BGC-823, in the assay on A549, with HCT-8 and in the assay with Bel-7402 was greater than 1000 nM throughout.

As for `CC(=O)OC[C@@]12[C@@H](OC(=O)c3ccoc3)CC[C@](C)(O)[C@]13OC(C)(C)[C@H]([C@@H](OC(C)=O)[C@H]2OC(=O)c1ccoc1)[C@H]3OC(C)=O` (relative stereo) [TRIPTERSININ K], the IC50 in the assay on A2780, with BGC-823, in the assay with A549, in the assay with HCT-8 and in the assay on Bel-7402 was greater than 1000 nM throughout. Moreover, 5 µM produced 49.9% inhibition with RAW264.7.

Take `C[C@@H]1C[C@H]2[C@@H]3CCC4=CC(=O)C=C[C@]4(C)[C@@]3(F)[C@@H](O)C[C@]2(C)[C@@]1(O)C(=O)CO` [DEXAMETHASONE]: the inhibition at 5 µM in the assay on RAW264.7 came out at 70.4%.

In the case of `CC(=O)OC[C@]12[C@H](OC(C)=O)[C@H](OC(C)=O)[C@@H]3[C@@H](OC(C)=O)[C@@]14O[C@@]3(C)COC(=O)c1cccnc1CCC(C)C(=O)O[C@@H]([C@H](OC(C)=O)[C@@H]2OC(C)=O)[C@]4(C)O` (some centres not stated) [EUONINE], the IC50 with A2780, with BGC-823, in the assay with A549, in the assay with HCT-8 and in the assay on Bel-7402 was greater than 1000 nM throughout. The inhibition at 5 µM with RAW264.7 was 54.7%.

As for `CC(=O)OC[C@]12[C@H](OC(C)=O)[C@H](OC(C)=O)[C@@H]3[C@@H](OC(C)=O)[C@@]14O[C@@]3(C)COC(=O)c1cccnc1C(C)C(C)C(=O)O[C@@H]([C@H](OC(C)=O)[C@@H]2OC(C)=O)[C@]4(C)O` (some centres not stated) [EUONYMINE], the IC50 with A2780, with BGC-823, with A549, in the assay with HCT-8 and in the assay on Bel-7402 was greater than 1000 nM each time.

For `CC(=O)O[C@@H]1[C@@H]2[C@@H](OC(C)=O)[C@@]34O[C@@]2(C)COC(=O)c2cnccc2C(C)C(C)(O)C(=O)O[C@@H]([C@H](OC(C)=O)[C@H](OC(C)=O)[C@@]3(COC(=O)c2ccco2)[C@@H]1OC(C)=O)[C@]4(C)O` (some centres not stated) [HYPOGLAUNINE A], the IC50 in the assay on A2780, in the assay with BGC-823, in the assay with A549, with HCT-8 and in the assay with Bel-7402 was greater than 1000 nM throughout.

Regarding `CC(=O)O[C@@H]1[C@@H]2[C@@H](O)[C@@]34O[C@@]2(C)COC(=O)c2cnccc2C(C)C(C)(O)C(=O)O[C@@H]([C@H](OC(C)=O)[C@H](OC(C)=O)[C@@]3(COC(=O)c2ccoc2)[C@@H]1OC(C)=O)[C@]4(C)O` (some centres not stated) [HYPOGLAUNINE E], the IC50 in the assay with A2780, in the assay with BGC-823, with A549, in the assay on HCT-8 and in the assay on Bel-7402 was greater than 1000 nM in each case.

Turning to `CC(=O)OC[C@]12[C@H](OC(C)=O)[C@H](OC(C)=O)[C@@H]3[C@@H](OC(C)=O)[C@@]14O[C@@]3(C)COC(=O)c1cnccc1C(C)C(C)C(=O)O[C@@H]([C@H](OC(C)=O)[C@@H]2OC(C)=O)[C@]4(C)O` (some centres not stated) [PERITASSIN A], the IC50 with A2780, with BGC-823, in the assay on A549, in the assay on HCT-8 and in the assay with Bel-7402 was greater than 1000 nM each time. Further, in the assay with RAW264.7, 5 µM produced 48.2% inhibition.

As for `CC(=O)OC[C@]12[C@H](OC(C)=O)[C@H](OC(C)=O)[C@@H]3[C@@H](OC(C)=O)[C@@]14O[C@@]3(C)COC(=O)c1cnccc1C(C)C(C)C(=O)O[C@@H]([C@H](O)[C@@H]2OC(C)=O)[C@]4(C)O` (some centres not stated) [WILFORDININE A], the IC50 in the assay on A2780, in the assay on BGC-823, in the assay on A549, in the assay with HCT-8 and with Bel-7402 was greater than 1000 nM each time. Besides, in the assay with RAW264.7, at 5 µM the inhibition was 59%.

Consider `CC(=O)OC[C@]12[C@@H](OC(C)=O)[C@H](OC(C)=O)[C@@H]3[C@@H](OC(C)=O)[C@@]14O[C@@]3(C)COC(=O)c1cnccc1CCC(C)C(=O)O[C@@H]([C@H](OC(C)=O)[C@@H]2OC(C)=O)[C@]4(C)O` (some centres not stated) [WILFORDININE E], for which the concentration for half-maximal inhibition (IC50) in the assay with A2780, with BGC-823, with A549, in the assay with HCT-8 and in the assay with Bel-7402 was greater than 1000 nM in each case.

For the compound `CC(=O)OC[C@]12[C@H](OC(C)=O)[C@H](OC(C)=O)[C@@H]3[C@@H](OC(C)=O)[C@@]14O[C@@]3(C)COC(=O)c1cccnc1CCC(C)(O)C(=O)O[C@@H]([C@H](OC(=O)c1ccco1)[C@@H]2OC(C)=O)[C@]4(C)O` (some centres not stated) [WILFORTRINE], the IC50 with A2780, in the assay on BGC-823, with A549, in the assay on HCT-8 and with Bel-7402 was greater than 1000 nM throughout.
